Test results published in ChEMBL document CHEMBL1136843, “N-Benzyl-1-heteroaryl-3-(trifluoromethyl)-1H-pyrazole-5-carboxamides as inhibitors of co-activator associated arginine methyltransferase 1 (CARM1)” (Bioorg Med Chem Lett, 2009).
Activity calls are given as the source filed them. The rule behind the calls is not given here.

Columns and labels:
[1] = target: T1, Histone-lysine N-methyltransferase SETD7 (Homo sapiens, UniProt Q8WTS6); experiment: Inhibition of Set7/9 lysine methyltransferase
T1 sequence (Q8WTS6 whole entry): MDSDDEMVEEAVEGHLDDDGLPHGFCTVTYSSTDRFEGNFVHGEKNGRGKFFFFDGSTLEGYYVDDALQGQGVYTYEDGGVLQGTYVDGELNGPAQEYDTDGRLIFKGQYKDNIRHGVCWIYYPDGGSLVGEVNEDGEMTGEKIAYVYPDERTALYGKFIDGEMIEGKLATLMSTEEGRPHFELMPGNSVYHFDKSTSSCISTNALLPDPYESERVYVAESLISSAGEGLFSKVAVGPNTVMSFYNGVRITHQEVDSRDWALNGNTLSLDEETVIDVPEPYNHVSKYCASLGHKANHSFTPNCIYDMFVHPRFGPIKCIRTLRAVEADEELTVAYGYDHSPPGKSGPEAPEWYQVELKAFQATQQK

[2] = target: T2, Estrogen receptor (Homo sapiens, UniProt P03372); experiment: Antiestrogenic activity in human T47D cells expressing estrogen receptor assessed as estrogen-dependent transcription by luciferase reporter gene assay; format: cell-based
T2 sequence (P03372 whole entry): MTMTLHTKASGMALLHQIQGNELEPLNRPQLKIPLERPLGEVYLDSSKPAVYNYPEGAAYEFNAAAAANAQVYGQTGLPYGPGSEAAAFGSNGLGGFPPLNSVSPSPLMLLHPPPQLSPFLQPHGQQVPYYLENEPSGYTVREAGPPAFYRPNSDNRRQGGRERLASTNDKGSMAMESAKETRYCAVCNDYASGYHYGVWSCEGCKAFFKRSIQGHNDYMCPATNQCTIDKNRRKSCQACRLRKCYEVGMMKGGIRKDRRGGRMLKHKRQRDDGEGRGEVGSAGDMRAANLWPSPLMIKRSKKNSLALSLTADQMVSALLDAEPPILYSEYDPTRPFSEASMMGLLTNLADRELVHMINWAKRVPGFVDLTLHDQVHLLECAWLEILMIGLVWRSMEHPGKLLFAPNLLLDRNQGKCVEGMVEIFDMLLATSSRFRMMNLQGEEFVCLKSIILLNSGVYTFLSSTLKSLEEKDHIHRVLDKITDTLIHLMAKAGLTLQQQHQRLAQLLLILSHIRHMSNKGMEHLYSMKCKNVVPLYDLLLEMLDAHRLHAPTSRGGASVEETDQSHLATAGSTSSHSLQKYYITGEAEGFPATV

[3] = target: T3, Histone-arginine methyltransferase CARM1 (Mus musculus, UniProt Q9WVG6); experiment: Inhibition of mouse recombinant his-tagged CARM1 expressed in Sf9 cells by histone methyltransferase assay
T3 sequence (Q9WVG6 whole entry): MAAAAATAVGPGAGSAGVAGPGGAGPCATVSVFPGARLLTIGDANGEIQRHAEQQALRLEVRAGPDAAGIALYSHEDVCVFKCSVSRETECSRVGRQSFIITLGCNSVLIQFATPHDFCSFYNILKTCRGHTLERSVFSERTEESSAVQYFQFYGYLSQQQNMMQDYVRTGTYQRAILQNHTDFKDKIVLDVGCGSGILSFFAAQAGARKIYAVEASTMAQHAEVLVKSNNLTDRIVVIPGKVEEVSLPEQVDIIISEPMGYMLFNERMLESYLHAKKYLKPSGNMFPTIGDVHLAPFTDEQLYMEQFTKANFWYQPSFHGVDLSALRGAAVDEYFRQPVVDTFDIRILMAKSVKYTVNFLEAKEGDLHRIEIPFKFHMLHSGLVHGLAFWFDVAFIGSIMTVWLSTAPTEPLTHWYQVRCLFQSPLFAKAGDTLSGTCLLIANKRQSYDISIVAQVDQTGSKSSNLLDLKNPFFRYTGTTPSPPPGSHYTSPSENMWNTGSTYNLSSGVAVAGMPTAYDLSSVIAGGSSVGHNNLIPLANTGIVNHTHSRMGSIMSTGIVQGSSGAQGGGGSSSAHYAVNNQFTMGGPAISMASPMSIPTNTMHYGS
Summary of the method: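 Recombinant CARM1 diluted in Tris–HCl pH 9 and pre-incubated with compound for 10 min at rt. Histone H3 substrate plus SAM containing 20% [3H]SAM then added and incubated 15 min at 30 °C. Reaction quenched with SAH, spotted onto P30 filtermat with wax scintillant, and incorporated radioactivity counted.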

[4] = system: T47D; experiment: Growth inhibition of human estrogen-dependent T47D cells after 72 hrs; format: functional, cell-based
Summary of the method: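 T47D breast ductal carcinoma cells stimulated with estradiol and counted after 72 h; tamoxifen as positive control.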

[5] = system: DU-145; experiment: Cytotoxicity against human DU145 cells by MTT assay; format: functional, cell-based
Summary of the method: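 DU145 prostate carcinoma cell growth measured by MTT proliferation assay; HDAC inhibitor MS-275 as positive control.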

[6] = target: T4, Histone-arginine methyltransferase CARM1 (Mus musculus) (UniProt Q9WVG6); experiment: Inhibition of mouse recombinant CARM1 assessed as inhibition of histone H3 methylation at 5 uM after 48 hrs by cell based assay
T4 sequence (whole entry): T3 sequence (Q9WVG6 whole entry)
Summary of the method: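 Cell-based readout of histone H3 arginine 26 methylation, a CARM1 target site, in two different cell lines treated with compound up to […] for 48 h.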

[7] = target: Protein arginine N-methyltransferase 1 (Homo sapiens, UniProt Q99873); experiment: Inhibition of PRMT1
[8] = target: T5, Androgen receptor (Homo sapiens, UniProt P10275); experiment: Antiandrogenic activity in human MDA-MB-453 cells expressing androgen receptor assessed as inhibition of DHT-induced androgen-dependent transcription by luciferase reporter gene assay; format: cell-based
T5 sequence (P10275 whole entry): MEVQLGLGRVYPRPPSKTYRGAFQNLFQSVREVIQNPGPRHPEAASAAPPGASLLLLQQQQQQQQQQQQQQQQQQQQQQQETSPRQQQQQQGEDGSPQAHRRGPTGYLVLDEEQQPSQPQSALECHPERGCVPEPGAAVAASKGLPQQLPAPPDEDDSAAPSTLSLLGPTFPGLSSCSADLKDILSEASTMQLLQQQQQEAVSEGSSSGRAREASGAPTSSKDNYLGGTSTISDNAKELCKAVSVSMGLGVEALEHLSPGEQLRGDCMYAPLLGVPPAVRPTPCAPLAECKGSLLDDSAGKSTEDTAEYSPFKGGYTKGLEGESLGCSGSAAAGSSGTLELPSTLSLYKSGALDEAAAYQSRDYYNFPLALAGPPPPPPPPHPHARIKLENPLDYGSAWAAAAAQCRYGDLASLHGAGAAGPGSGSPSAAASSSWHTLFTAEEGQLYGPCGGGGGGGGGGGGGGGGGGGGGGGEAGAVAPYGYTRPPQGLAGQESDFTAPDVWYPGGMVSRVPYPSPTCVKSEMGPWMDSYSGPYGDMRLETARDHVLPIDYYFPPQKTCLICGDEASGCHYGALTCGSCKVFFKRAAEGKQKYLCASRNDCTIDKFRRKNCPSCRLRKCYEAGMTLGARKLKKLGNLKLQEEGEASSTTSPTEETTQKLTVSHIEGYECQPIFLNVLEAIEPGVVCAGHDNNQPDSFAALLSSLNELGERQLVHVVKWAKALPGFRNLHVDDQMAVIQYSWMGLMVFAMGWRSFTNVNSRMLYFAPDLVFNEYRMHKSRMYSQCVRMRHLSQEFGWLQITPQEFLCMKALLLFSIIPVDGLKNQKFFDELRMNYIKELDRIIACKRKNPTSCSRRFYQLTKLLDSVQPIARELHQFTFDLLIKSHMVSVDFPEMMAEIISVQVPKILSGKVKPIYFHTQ

Sequence of Protein arginine N-methyltransferase 1 (Q99873 whole entry): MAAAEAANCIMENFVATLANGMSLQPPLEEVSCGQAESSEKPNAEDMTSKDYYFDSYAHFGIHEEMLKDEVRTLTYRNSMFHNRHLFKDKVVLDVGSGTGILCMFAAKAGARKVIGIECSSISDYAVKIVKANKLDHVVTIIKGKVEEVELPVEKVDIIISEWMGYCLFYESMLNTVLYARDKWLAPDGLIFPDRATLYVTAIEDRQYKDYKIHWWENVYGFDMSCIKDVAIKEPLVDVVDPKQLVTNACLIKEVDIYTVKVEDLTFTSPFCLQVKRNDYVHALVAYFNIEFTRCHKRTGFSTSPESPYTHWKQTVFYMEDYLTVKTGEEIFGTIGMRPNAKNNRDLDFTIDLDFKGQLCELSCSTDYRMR

SMILES	IC50 [3] [nM]	further results
COc1ccccc1CNC(=O)c1cc(C(F)(F)F)nn1-c1csc(CNC(=O)[C@H](C)N)c1	60	IC50 [1]: > 100000 nM; IC50 [2]: > 10000 nM; IC50 [4]: > 10000 nM; IC50 [5]: 18000 nM; Activity [6]: inactive; IC50 [7]: > 100000 nM; IC50 [8]: > 10000 nM
C[C@H](N)C(=O)NCc1ccc(-n2nc(C(F)(F)F)cc2C(=O)NCc2ccccc2C(F)(F)F)s1	4480	
C[C@H](N)C(=O)NCc1ccc(-n2nc(C(F)(F)F)cc2C(=O)NCc2ccccc2F)s1	2310	
C[C@H](N)C(=O)NCc1cc(-n2nc(C(F)(F)F)cc2C(=O)NCc2ccccc2F)cs1	790	
COc1ccccc1CNC(=O)c1cc(C(F)(F)F)nn1-c1cccc(CNC(=O)[C@H](C)N)c1	60	IC50 [2]: > 10000 nM; IC50 [4]: > 10000 nM; IC50 [5]: 18000 nM; IC50 [8]: > 10000 nM
COc1ccccc1CNC(=O)c1cc(C(F)(F)F)nn1-c1nc(CNC(=O)[C@H](C)N)cs1	2200	
Nc1ccccc1NC(=O)c1ccc(CNC(=O)OCc2cccnc2)cc1 [ENTINOSTAT]		IC50 [5]: 2000 nM
C[C@H](N)C(=O)NCc1ccc(-n2nc(C(F)(F)F)cc2C(=O)NCc2ccccn2)s1	3350	
CC/C(=C(\c1ccccc1)c1ccc(OCCN(C)C)cc1)c1ccccc1 [TAMOXIFEN]		IC50 [4]: 1000 nM
COc1ccccc1CNC(=O)c1cc(C(F)(F)F)nn1-c1cccc2cc(CNC(=O)[C@H](C)N)oc12	> 10000	
CC(C)Oc1ccccc1CNC(=O)c1cc(C(F)(F)F)nn1-c1ccc(CNC(=O)[C@H](C)N)s1	2920	
COc1ccccc1CNC(=O)c1cc(C(F)(F)F)nn1-c1cc(CNC(=O)[C@H](C)N)ccn1	4200	
COc1ccccc1CNC(=O)c1cc(C(F)(F)F)nn1-c1cccc(CNC(=O)[C@H](C)N)n1	3050	
C[C@H](N)C(=O)NCc1cc(-n2nc(C(F)(F)F)cc2C(=O)NCc2ccccc2)cs1	220	
C[C@H](N)C(=O)NCc1ccc(-n2nc(C(F)(F)F)cc2C(=O)NCc2ccccc2)s1	230	
Cc1ccccc1CNC(=O)c1cc(C(F)(F)F)nn1-c1csc(CNC(=O)[C@H](C)N)c1	260	
COc1cccc(CNC(=O)c2cc(C(F)(F)F)nn2-c2csc(CNC(=O)[C@H](C)N)c2)c1	370	
COC(=O)c1ccccc1CNC(=O)c1cc(C(F)(F)F)nn1-c1csc(CNC(=O)[C@H](C)N)c1	770	
COc1ccccc1CNC(=O)c1cc(C(F)(F)F)nn1-c1cccc2c1CN(CNC(=O)[C@H](C)N)C2	> 10000	
COc1ccccc1CNC(=O)c1cc(C(F)(F)F)nn1-c1ccc(CNC(=O)[C@H](C)N)s1	300	
